Reference: PubChem BioAssay
Calls of active or inactive are those of the source.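 Rule for the calls, unless noted: active = viability loss from added drug above about 55%, and viability with drug at most 40%, in both replicates (limit read from the data, passing the limit was not always enough); inconclusive = both conditions met in only one replicate; inactive = neither replicate meets both conditions.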

Tests used:
[1] = reducers of endogenous Her2 protein level, primary screen, SKBR3 breast tumor cells, AlphaScreen, ATP viability (AID 461;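 active = Her2 level under about 52% in both replicate screens, with viability over 70% of control, limit read from the data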;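 for Her2 level: lower value means less Her2 protein in the cells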;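 for viability: percent of carrier control wells set as 100% viability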); details: 18-24 h, measured here: SKBR3 viability, ATP luminescence, at 10 µM
[2] = molecular target: Receptor tyrosine-protein kinase erbB-2 (Homo sapiens) (UniProt P04626); experiment: as above; details: 18-24 h, at 10 µM, stronger effect = lower value
[3] = SK-BR-3 cell growth inhibitors, pilot screen, 24 h, human (AID 572;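 active = viability at or below 10% of carrier control in both of two separate runs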;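 note: compound exposure lasted between 18 and 24 h rather than exactly 24 h; 100% = carrier-treated control wells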); details: SK-BR-3 viability, CellTiter-Glo luminescence, at 10 µM, stronger effect = lower value
[4] = HUVEC growth inhibition – cell-based, human, primary screen (AID 575;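 active = viability at or below 30% in both replicate assays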;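 note: 100% = median of untreated cell wells with 0.1% DMSO on each plate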); details: HUVEC proliferation, CellTiter-Glo luminescence, 72 h; at 10 µM; stronger effect = lower value
How it was run: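 Assay system: primary human umbilical vein endothelial cells / Buffer or medium: endothelial basal medium with 2% FBS plus growth supplements / Compound dosing: one dose, 10 µM final, 0.1% DMSO / Timing: 72 h treatment at 37 °C / Signal: CTG luminescence / Benchmarks: 32 DMSO-only cell-control wells (high), 32 MePR drug-control wells (low) per plate / Plate: collagen-coated 384-well format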

[5] = growth inhibitors of H69AR lung tumor, primary screen, human, duplicate replicates (AID 580;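 active = viability at or under a set limit in both replicates, limit being median viability minus 3 SD, cut at about 48% in these data, passing the limit was not always enough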;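 note: 100% = mean luminescence of untreated wells and 0% = no signal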); details: H69AR lung tumor cells viability, ATP luminescence, 72 h; at 10 µM; stronger effect = lower value
[6] = reversal of MRP1-mediated doxorubicin resistance, pilot screen, H69AR cells, doxorubicin co-treatment (AID 601); details: CellTiter-Glo, 72 h, at 10 µM; for differential viability (reversal): stronger effect = higher value
[7] = 384-well plate pilot, post-Golgi transport modulator project, inhibition of yeast transport mutant growth (AID 636; in the data active = inhibition above about 31%); details: absorbance 615 nm, about 18 h, stronger effect = higher value
[8] = growth suppression of yeast trafficking mutant, preliminary HTS, modulators of trafficking downstream of Golgi apparatus project, 1536-format plate, OD 615 nm (AID 637; in the data active = inhibition above about 30%); details: yeast transport mutant growth, absorbance 615 nm, 18 h; stronger effect = higher value
[9] = H69AR cells + 2 uM doxorubicin, measured here: viability with 2 uM doxorubicin, stronger effect = lower value
[10] = H69AR cells, compound alone cytotoxicity

Sequence of Receptor tyrosine-protein kinase erbB-2 (Homo sapiens) (P04626 whole entry, looked up): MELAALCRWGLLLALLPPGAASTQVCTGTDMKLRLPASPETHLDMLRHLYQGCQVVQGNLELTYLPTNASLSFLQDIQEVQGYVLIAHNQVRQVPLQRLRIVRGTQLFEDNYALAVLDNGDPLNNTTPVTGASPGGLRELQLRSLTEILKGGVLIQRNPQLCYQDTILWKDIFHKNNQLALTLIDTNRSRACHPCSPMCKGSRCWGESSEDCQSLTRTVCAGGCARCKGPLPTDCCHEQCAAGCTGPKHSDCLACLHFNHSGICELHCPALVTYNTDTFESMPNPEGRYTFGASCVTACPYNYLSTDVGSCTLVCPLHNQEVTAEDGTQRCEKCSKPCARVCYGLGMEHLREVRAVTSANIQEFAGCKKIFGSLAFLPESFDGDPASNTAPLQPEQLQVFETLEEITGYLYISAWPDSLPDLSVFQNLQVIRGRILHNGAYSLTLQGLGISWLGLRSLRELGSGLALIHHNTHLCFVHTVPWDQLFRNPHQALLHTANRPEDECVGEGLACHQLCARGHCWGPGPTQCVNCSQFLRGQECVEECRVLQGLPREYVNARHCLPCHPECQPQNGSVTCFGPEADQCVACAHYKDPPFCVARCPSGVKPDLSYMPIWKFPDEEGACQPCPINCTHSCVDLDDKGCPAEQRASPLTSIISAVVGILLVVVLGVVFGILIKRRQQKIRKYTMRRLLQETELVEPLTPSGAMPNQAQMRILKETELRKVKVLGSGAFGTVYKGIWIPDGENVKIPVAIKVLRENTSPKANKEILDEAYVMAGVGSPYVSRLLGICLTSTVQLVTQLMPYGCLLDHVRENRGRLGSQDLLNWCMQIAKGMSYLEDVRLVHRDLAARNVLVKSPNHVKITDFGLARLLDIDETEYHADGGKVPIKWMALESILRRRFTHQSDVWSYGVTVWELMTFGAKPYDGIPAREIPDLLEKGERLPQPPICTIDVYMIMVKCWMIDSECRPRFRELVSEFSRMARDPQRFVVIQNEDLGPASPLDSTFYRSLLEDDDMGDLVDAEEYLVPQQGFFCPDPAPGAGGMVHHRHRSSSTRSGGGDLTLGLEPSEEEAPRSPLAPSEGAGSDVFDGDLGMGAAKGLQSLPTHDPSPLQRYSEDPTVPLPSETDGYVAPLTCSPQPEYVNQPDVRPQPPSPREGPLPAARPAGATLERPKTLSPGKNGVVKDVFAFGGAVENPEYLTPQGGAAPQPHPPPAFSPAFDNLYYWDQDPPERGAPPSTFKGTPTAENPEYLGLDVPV

| Compound | viability [1] | Her2 level [2] | viability [3] | viability [4] | viability [5] | differential viability (reversal) ([6]; H69AR cells + 2 uM doxorubicin) | viability [6, 9] | viability [6, 10] | inhibition [7] | inhibition [8] |
| --- | --- | --- | --- | --- | --- | --- | --- | --- | --- | --- |
| COC(=O)N1CC(c2ccccc2)CC1=O (stereo not given) | 96.5% | 81.5% (inactive) | 96.5% (inactive) | 101% (inactive) | 100% (inactive) | 15.1% (inactive) | 85% | 100% | -9.04% (inactive) | -6.51% (inactive) |
| COC(=O)C(C)Sc1nc2c(c(=O)n(C)c(=O)n2C)n1Cc1cccc(C)c1 (stereo not given) | 97.5% | 86.5% (inactive) | 97.5% (inactive) | 79.7% (inactive) | 91.5% (inactive) | 8.71% (inactive) | 82.8% | 91.5% | -0.26% (inactive) | -0.32% (inactive) |
| CCCn1c(C)nc2c(c1=O)c1nc3ccccc3nc1n2CCc1ccccc1 | 98% | 103% (inactive) | 98% (inactive) | 102% (inactive) | 88.5% (inactive) | -3.46% (inactive) | 91.9% | 88.5% | -4.42% (inactive) | 0.5% (inactive) |
| CCCNS(=O)(=O)c1ccc(OCC(=O)NCc2ccc3c(c2)OCO3)cc1 | 105% | 89.5% (inactive) | 105% (inactive) | 88.2% (inactive) | 94.1% (inactive) | 4.96% (inactive) | 89.1% | 94.1% | -6.05% (inactive) | 11% (inactive) |
| COC(=O)c1ccccc1NC(=O)c1noc2c1CCC2 | 93% | 83.5% (inactive) | 93% (inactive) | 86.7% (inactive) | 74.8% (inactive) | -4.56% (inactive) | 79.4% | 74.8% | -7.37% (inactive) | 2.55% (inactive) |
| CCOc1ccccc1OCC(=O)Nc1nnc(COC)s1 | 89% | 103% (inactive) | 89% (inactive) | 99.5% (inactive) | 91.8% (inactive) | -1.57% (inactive) | 93.3% | 91.8% | -2.8% (inactive) | 10.7% (inactive) |
| COc1ccc(CC(=O)Nc2c3c(nn2-c2cccc(Cl)c2)CS(=O)(=O)C3)cc1 | 84.5% | 89% (inactive) | 84.5% (inactive) | 104% (inactive) | 90.2% (inactive) | 1.1% (inactive) | 89.1% | 90.2% | -6.8% (inactive) | 3.06% (inactive) |
| O=S(=O)(Nc1ccn(-c2ccccc2)n1)c1ccc(Br)cc1 | 89% | 86.5% (inactive) | 89% (inactive) | 85.7% (inactive) | 87.5% (inactive) | -6.15% (inactive) | 93.7% | 87.5% | -3.77% (inactive) | 0.16% (inactive) |
| CSc1ccccc1NC(=O)c1c(Br)cnn1C | 89.5% | 94.5% (inactive) | 89.5% (inactive) | 79.2% (inactive) | 101% (inactive) | 6.58% (inactive) | 94.2% | 101% | -2.6% (inactive) | -4.44% (inactive) |
| Cc1ccc(S(=O)(=O)N(CC(=O)N2CCOCC2)CC(=O)N2CCOCC2)cc1 | 104% | 87% (inactive) | 104% (inactive) | 110% (inactive) | 107% (inactive) | 5.66% (inactive) | 101% | 107% | -4.87% (inactive) | 3.17% (inactive) |
| OC1C[N+]2(CCCCC2)C1 | 98% | 82% (inactive) | 98% (inactive) | 99.6% (inactive) | 109% (inactive) | 13% (inactive) | 95.6% | 109% | -4.8% (inactive) | -3.23% (inactive) |
| CN(C=O)CP(=O)(O)CCN1CCCC1=O | 126% | 121% (inactive) | 126% (inactive) | 104% (inactive) | 99.4% (inactive) | 7.19% (inactive) | 92.2% | 99.4% | -4.47% (inactive) | 0.66% (inactive) |
| COc1ccccc1N1CCN(C(=O)c2c(-c3c(Cl)cccc3Cl)noc2C)CC1 | 104% | 82.5% (inactive) | 104% (inactive) | 79% (inactive) | 105% (inactive) | 15% (inactive) | 90.3% | 105% | -5.95% (inactive) | 2.46% (inactive) |
| Cc1nc2sc(C(c3ccco3)N3CCN(c4ccccc4F)CC3)c(O)n2n1 (stereo not given) | 97% | 85% (inactive) | 97% (inactive) | 101% (inactive) | 97.5% (inactive) | 7.17% (inactive) | 90.3% | 97.5% | -6.27% (inactive) | 0.95% (inactive) |
| CCC(=O)c1ccc(OCCN2CCOCC2)cc1 | 99.5% | 91.5% (inactive) | 99.5% (inactive) | 111% (inactive) | 109% (inactive) | 17% (inactive) | 92.1% | 109% | -5% (inactive) | -3.87% (inactive) |
| N#Cc1c(N)nc2c(c1-c1ccncc1)CCCCC2 | 102% | 86.5% (inactive) | 102% (inactive) | 78.2% (inactive) | 90.7% (inactive) | -3.37% (inactive) | 94% | 90.7% | -4.4% (inactive) | 4.43% (inactive) |

| Compound | viability [1] | Her2 level [2] | viability [3] | viability [4] | viability [5] | differential viability (reversal) ([6]; H69AR cells + 2 uM doxorubicin) | viability [6, 9] | viability [6, 10] | inhibition [7] | inhibition [8] |
| --- | --- | --- | --- | --- | --- | --- | --- | --- | --- | --- |
| CCCCOCP(=O)(CCCC)COCCCC | 92.5% | 91.5% (inactive) | 92.5% (inactive) | 95.3% (inactive) | 94.1% (inactive) | 5.32% (inactive) | 88.8% | 94.1% | -3.12% (inactive) | -0.98% (inactive) |
| O=C(c1cn(-c2ccccc2)nc1-c1cccs1)N1CCN(c2ccccn2)CC1 | 101% | 79.5% (inactive) | 101% (inactive) | 72.4% (inactive) | 45.1% (active) | -40% (inactive) | 85.1% | 45.1% | -3.29% (inactive) | -2.38% (inactive) |
| COc1ccc(NS(=O)(=O)c2c(C)[nH]c(=O)[nH]c2=O)c(OC)c1 | 88.5% | 91% (inactive) | 88.5% (inactive) | 97.9% (inactive) | 90.8% (inactive) | 1.25% (inactive) | 89.5% | 90.8% | -0.39% (inactive) | -4% (inactive) |
| O=C(NCc1ccccc1)c1ccc(OC2CSC2)cc1 | 88% | 103% (inactive) | 88% (inactive) | 91.5% (inactive) | 112% (inactive) | 18.5% (inactive) | 93.6% | 112% | 2.34% (inactive) | -11% (inactive) |
| COC(=O)C1=C(C)n2nnnc2NC1c1ccc(Cl)cc1 (stereo not given) | 92% | 107% (inactive) | 92% (inactive) | 90.4% (inactive) | 95.3% (inactive) | 8.47% (inactive) | 86.8% | 95.3% | -0.39% (inactive) | 1.83% (inactive) |
| O=C(CCNS(=O)(=O)c1ccc(Cl)cc1)NCc1ccccn1 | 97.5% | 75.5% (inactive) | 97.5% (inactive) | 81.4% (inactive) | 89.7% (inactive) | -6.95% (inactive) | 96.7% | 89.7% | -5.26% (inactive) | -1.83% (inactive) |
| Cc1ccc(NC(=O)C2CCCN(S(=O)(=O)c3cnc[nH]3)C2)c(Br)c1 (stereo not given) | 88.5% | 92% (inactive) | 88.5% (inactive) | 88.1% (inactive) | 101% (inactive) | 8.17% (inactive) | 93.3% | 101% | -0.93% (inactive) | -1.97% (inactive) |
| O=C(O)c1cccc(S(=O)(=O)N2CCOCC2)c1 | 118% | 121% (inactive) | 118% (inactive) | 95% (inactive) | 98.9% (inactive) | 3.4% (inactive) | 95.5% | 98.9% | -1.37% (inactive) | 11.3% (inactive) |
| CC(=O)c1ccc(Oc2cc(C)nc(-n3nc(C)cc3C)n2)cc1 | 107% | 96% (inactive) | 107% (inactive) | 51.7% (inactive) | 29.4% (active) | -36.8% (inactive) | 66.2% | 29.4% | -5.87% (inactive) | -2.1% (inactive) |
| CCCC(=O)Nc1ccc(NC(=O)C2CC2)cn1 | 108% | 112% (inactive) | 108% (inactive) | 105% (inactive) | 102% (inactive) | 6.95% (inactive) | 95.4% | 102% | -1.73% (inactive) | 5% (inactive) |
| Cc1cc(C(F)F)n2ncc(C(=O)NC3CCCCCC3)c2n1 | 89.5% | 86% (inactive) | 89.5% (inactive) | 78.1% (inactive) | 89.9% (inactive) | -0.225% (inactive) | 90.2% | 89.9% | -4.74% (inactive) | 8.69% (inactive) |
| Cc1ccc(-c2noc(CCC(=O)N3CCN(c4cccc(C(F)(F)F)c4)CC3)n2)cc1 | 87.5% | 91% (inactive) | 87.5% (inactive) | 71.2% (inactive) | 93.1% (inactive) | -3.76% (inactive) | 96.8% | 93.1% | -3.95% (inactive) | -2.67% (inactive) |
| Cc1ccc(S(=O)(=O)N2CCOCC2)cc1C(=O)Nc1ccccn1 | 87% | 83% (inactive) | 87% (inactive) | 110% (inactive) | 93.8% (inactive) | 7.62% (inactive) | 86.1% | 93.8% | -6.76% (inactive) | -3.17% (inactive) |
| c1coc(-c2nnc(NC3=NCCC3)o2)c1 | 100% | 94% (inactive) | 100% (inactive) | 97.2% (inactive) | 98.7% (inactive) | 11.4% (inactive) | 87.3% | 98.7% | -5.34% (inactive) | -10.2% (inactive) |
| CN(C)c1ccc(CNCCC2(O)CCOC(C)(C)C2)cc1 (stereo not given) | 89% | 86% (inactive) | 89% (inactive) | 95.3% (inactive) | 102% (inactive) | 7.18% (inactive) | 95% | 102% | -6.08% (inactive) | 1.64% (inactive) |
| Cc1ccc2ncnc(NCCCN3CCOCC3)c2c1 | 98.5% | 120% (inactive) | 98.5% (inactive) | 91.4% (inactive) | 101% (inactive) | -0.115% (inactive) | 102% | 101% | -0.79% (inactive) | 5.41% (inactive) |
